Data from ChEMBL document CHEMBL5576140, “Computational Design of Pore-Forming Peptides with Potent Antimicrobial and Anticancer Activities” (J Med Chem, 2024).
Values belong to the substance of their own block, whether it stands above or below them. The source made the active and inactive calls. No cut-off for these calls is given here.

How the values were obtained:
Staphylococcus aureus [1] = assay: Antimicrobial activity against Staphylococcus aureus NE1506 harboring single transposon insertion mutation in V8 protease at 30 uM incubated for 18 hrs relative to control; type: functional
Method in brief: (§1)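 CA-MRSA USA300 LAC derivative JE2 and single transposon insertion mutants derived from JE2, each lacking an extracellular protease gene, were exposed to peptides up to 30 μM. The read-out was percent growth inhibition. Peptides were dissolved in PBS, and tests were run in triplicate.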

Staphylococcus aureus [2] = assay: Antimicrobial activity against Staphylococcus aureus NE163 harboring single transposon insertion mutation in aureolysin at 30 uM incubated for 18 hrs relative to control; type: functional; method in brief: as §1
Staphylococcus aureus [3] = assay: Antimicrobial activity against Staphylococcus aureus NE934 harboring single transposon insertion mutation in staphopain B at 30 uM incubated for 18 hrs relative to control; type: functional; method in brief: as §1
Staphylococcus aureus [4] = assay: Antimicrobial activity against Staphylococcus aureus NE1740 harboring single transposon insertion mutation in staphopain A at 30 uM incubated for 18 hrs relative to control; type: functional; method in brief: as §1
[5] = Hemolytic activity against human RBC incubated for 1 hr by microplate reader analysis; type: toxicity, cell-based, Erythrocyte; conditions: red blood cells (erythrocytes)
Method in brief: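 Human red blood cells exposed to peptides up to 50 μM; hemolysis measured, IC50 derived where reached.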

[6] = Stability in simulated pore POPC lipid bilayer membrane; type: physicochemical
Method in brief: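 Coarse-grained MD with the "scaled" Martini force field, peptides in POPC membrane, 51 μs. Counts transmembrane peptides at 51 μs. Water beads within 2 nm vertically of membrane centre and peptide–peptide interaction energy averaged over 48–51 μs. Contacts (salt bridge or stacking) scored below 0.8 nm and called stable if present ≥50% of the time.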

Escherichia coli [7] = assay: Depolarization of cytoplasmic membrane in Escherichia coli ATCC 11775 at MIC measured for 45 mins by DiSC3-(5) dye based assay; type: functional, organism-based
Method in brief: (§2)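 Bacteria loaded with membrane-potential dye DiSC3-(5), then treated with peptide at its MIC for the respective strain; depolarization read as rise in dye fluorescence; polymyxin B and levofloxacin as reference antibiotics.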

Mus musculus [8] = assay: Induction of wound healing activity in immunosuppressed Balb/c mouse excisional dorsal wound infection model infected with Acinetobacter baumannii NCTC 13301 assessed as decrease in serocellular crust at about 10 mg/kg treated for 7 days once daily measured after 20 days; type: functional, organism-based; conditions: time 20.0 day
Pseudomonas aeruginosa [9] = assay: Depolarization of cytoplasmic membrane in Pseudomonas aeruginosa PAO1 at MIC measured for 45 mins by DiSC3-(5) dye based assay; type: functional, organism-based; method in brief: as §2
[10] = Stability in human serum assessed as half life at 10 mg/ml by UPLC-MS analysis; type: ADME, cell-free
Method in brief: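 Peptides dissolved in PBS and incubated in 25% human serum. Intact peptide remaining followed over time to at least 6 h; half-life taken as time to 50% stability.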

Klebsiella pneumoniae [11] = assay: Induction of outer membrane permeabilization in Klebsiella pneumoniae ATCC 13883 measured for 20 mins by NPN uptake assay; type: functional, organism-based
Method in brief: (§3)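 Outer-membrane permeabilization of Gram-negative bacteria read as rise in fluorescence of the lipophilic dye NPN, which enters only when outer-membrane integrity is compromised. Peptides applied at their MIC against the respective strain; polymyxin B and levofloxacin as reference antibiotics. Triplicates.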

Staphylococcus aureus [12] = assay: Depolarization of cytoplasmic membrane in Staphylococcus aureus ATCC 12600 at MIC measured for 45 mins by DiSC3-(5) dye based assay; type: functional, organism-based; method in brief: as §2
Escherichia coli [13] = assay: Antimicrobial activity against Escherichia coli TOP10 at pH 6 to 8; type: functional, organism-based
Method in brief: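 E. coli TOP10 broth microdilution with growth medium at pH 8 and pH 6; MIC taken as lowest concentration inhibiting visible growth.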

[14] = Toxicity in immunosuppressed Balb/c mouse excisional dorsal wound infection model infected with Acinetobacter baumannii NCTC 13301 assessed as body weight loss at about 10 mg/kg treated for 7 days once daily measured after 45 days; type: organism-based; conditions: in vivo, 1080 h, time 45 day
Method in brief: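 Excisional dorsal wound model in immunosuppressed mice infected with 5 × 10⁴ cells per mL of A. baumannii. Treated, PBS-treated and untreated groups were compared. Body weight and survival were followed for 45 days.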

Lipid bilayer = assay: Induction of pore formation in POPC/POPG SLBs at 1 uM measured for 2 hrs by real-time AFM analysis; conditions: filed as activator
Method in brief: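 Real-time AFM topography of supported lipid bilayers of POPC:POPG 1:1 mol/mol, checked defect-free and vesicle-free before peptide addition. P:L 1:500, final peptide 1 μM. Images at 1 × 1 μm², 400 × 400 nm² and 200 × 200 nm², height scale 2 nm. Pores followed over 2 h.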

[15] = Toxicity in immunosuppressed Balb/c mouse excisional dorsal wound infection model infected with Acinetobacter baumannii NCTC 13301 assessed as decrease in animal survival at about 10 mg/kg treated for 7 days once daily measured after 45 days; type: organism-based; conditions: in vivo, 1080 h, time 45 day
Mus musculus [16] = assay: Induction of wound healing activity in immunosuppressed Balb/c mouse excisional dorsal wound infection model infected with Acinetobacter baumannii NCTC 13301 assessed as reduction in wound expansion at about 10 mg/kg treated for 7 days once daily; type: functional, organism-based; conditions: time 7.0 day
Acinetobacter baumannii [17] = assay: Induction of outer membrane permeabilization in Acinetobacter baumannii ATCC 19606 measured for 20 mins by NPN uptake assay; type: functional, organism-based
Mus musculus [18] = assay: Induction of wound healing activity in immunosuppressed Balb/c mouse excisional dorsal wound infection model infected with Acinetobacter baumannii NCTC 13301 assessed as reduction in necrosis of epidermal tissue at wound edges at about 10 mg/kg treated for 7 days once daily; type: functional, organism-based; conditions: time 7.0 day
Escherichia coli [19] = assay: Antimicrobial activity against Escherichia coli ATCC 25922 incubated for 18 to 20 hrs by broth microdilution assay; type: functional; conditions: time 18-20 hrs
Method in brief: (§4)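 Broth microdilution assay. MIC was taken as the lowest peptide concentration that inhibited visible growth of the bacteria. Peptides were dissolved in PBS, and experiments were run in triplicate.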

Acinetobacter baumannii [20] = assay: Antimicrobial activity against colistin/meropenem-resistant Acinetobacter baumannii GSAB 164 incubated for 18 to 20 hrs by broth microdilution assay; type: functional; conditions: time 18-20 hrs; method in brief: as §4
Acinetobacter baumannii [21] = assay: Antimicrobial activity against Acinetobacter baumannii CIP7010 incubated for 16 to 20 hrs; type: functional; conditions: time 16-20 hrs; method in brief: as §4
[22] = Toxicity against reconstructed human skin model assessed as tissue viability at 50 uM incubated for 1 hr followed by compound washout measured after 42 hrs by MTT assay; type: tissue-based, Skin of body; conditions: read-out: Activity
Method in brief: (§5)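 Reconstructed human epidermis with stratum corneum, per OECD TG 439 skin irritation guideline. Tissues exposed 1 h to peptide at 50 μM, then 42 h post-treatment incubation. Viability read by MTT. Controls were SDS and melittin.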

[23] = Toxicity in neutropenic CD-1 mouse deep thigh infection model infected with Acinetobacter baumannii ATCC 19606 assessed as body weight change at 0.17 mg/kg, ip measured after 4 days; type: organism-based; conditions: in vivo, 96 h, time 4 day
Method in brief: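 Neutropenic mice infected intramuscularly in the right thigh with 10⁶ cells per mL of A. baumannii ATCC 19606. […] Body weight monitored for toxicity. Euthanasia 4 days post-infection (day 8). n = 6 per group, from three inocula.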

Escherichia coli [24] = assay: Induction of outer membrane permeabilization in Escherichia coli ATCC 11775 measured for 20 mins by NPN uptake assay; type: functional, organism-based
Pseudomonas aeruginosa [25] = assay: Induction of outer membrane permeabilization in Pseudomonas aeruginosa PAO1 measured for 20 mins by NPN uptake assay; type: functional, organism-based; method in brief: as §3
Acinetobacter baumannii [26] = assay: Depolarization of cytoplasmic membrane in Acinetobacter baumannii ATCC 19606 at MIC measured for 45 mins by DiSC3-(5) dye based assay; type: functional, organism-based; method in brief: as §2
Acinetobacter baumannii [27] = assay: Anti-infective activity against Acinetobacter baumannii ATCC 19606 infected in neutropenic CD-1 mouse deep thigh infection model assessed as reduction in bacterial load at 0.17 mg/kg, ip measured after 4 days; type: functional, organism-based; conditions: time 4.0 day
Method in brief: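 Neutropenic mice infected intramuscularly in right thigh with 10⁶ cells per mL A. baumannii ATCC 19606; single intraperitoneal peptide dose at 10× MIC; bacterial load determined 4 days after treatment (euthanized day 8); n = 6 per group from three inocula; one-way ANOVA with Dunnett's test versus untreated.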

[28] = Toxicity against reconstructed human skin model assessed as irritation at 50 uM incubated for 1 hr followed by compound washout measured after 42 hrs by MTT assay; type: tissue-based, Skin of body; method in brief: as §5
Klebsiella pneumoniae [29] = assay: Depolarization of cytoplasmic membrane in Klebsiella pneumoniae ATCC 13883 at MIC measured for 45 mins by DiSC3-(5) dye based assay; type: functional, organism-based; method in brief: as §2
Enterococcus faecium = assay: Depolarization of cytoplasmic membrane in Enterococcus faecium ATCC 700221 at MIC measured for 45 mins by DiSC3-(5) dye based assay; type: functional, organism-based; method in brief: as §2

Substance: H-KKKKLKKILKKLFNFINNLDNNLNDIKNNK-NH2
inhibition at 30 µM (Staphylococcus aureus [1]): < 45%
inhibition at 30 µM (Staphylococcus aureus [2]): < 45%
inhibition at 30 µM (Staphylococcus aureus [3]): < 45%
inhibition at 30 µM (Staphylococcus aureus [4]): < 45%

Substance: H-KKKKLKKILKKLFQFIDQLINDLQNIKKKK-NH2
IC50 at 1 h [5]: > 50 µM

Stability [6]: Stable
Substance: H-KKKKLKKILKKLFQFINQLDNQLQDFKQNK-OH
IC50 at 1 h [5]: > 50 µM

Substance: H-KKKKLKKILKKLFQFINQLDNQLQDIKKKK-NH2
Activity (Escherichia coli [7]): Active
inhibition at 30 µM (Staphylococcus aureus [1]): < 45%
Activity (Mus musculus [8]): inactive
Activity (Pseudomonas aeruginosa [9]): Active
inhibition at 30 µM (Staphylococcus aureus [2]): < 45%
half-life at 10 mg/ml [10]: > 6 h
Activity (Klebsiella pneumoniae [11]): Active
Activity (Staphylococcus aureus [12]): Active
Activity (Escherichia coli [13]): Active
Activity [14]: Toxic
Activity (Lipid bilayer): Active
Activity [15]: Toxic
Activity (Mus musculus [16]): Active
Activity (Acinetobacter baumannii [17]): inactive
Activity (Mus musculus [18]): Active
MIC (Escherichia coli [19]): 1 µM
MIC (Acinetobacter baumannii [20]): 1 µM
inhibition at 30 µM (Staphylococcus aureus [3]): < 45%
MIC (Acinetobacter baumannii [21]): 0.5 µM
IC50 at 1 h [5]: > 50 µM
viability at 1 h, 50 µM [22]: 100%
Activity [23]: Non-Toxic
Activity (Escherichia coli [24]): Active
Activity (Pseudomonas aeruginosa [25]): Active
Activity (Acinetobacter baumannii [26]): Active
Activity (Acinetobacter baumannii [27]): inactive
Activity [28]: Non-Toxic
inhibition at 30 µM (Staphylococcus aureus [4]): < 45%
Activity (Klebsiella pneumoniae [29]): Active
Activity (Enterococcus faecium): Active

Substance: H-KKKKLKKILKKLFQFINQLDNQLQDIKQNK-OH
IC50 at 1 h [5]: > 50 µM
